# Screens: PubChem, several laboratories
# Compounds with a hit are over-represented: about 29% of the library has one in this group of screens.
# Ecoli WT expand: blocks growth of wild type E. coli BW25113; OD600 absorbance; growth inhibition, % at 100 µM; 0.15% of 98,000 active;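 active = growth inhibition above about 50% at one test dose, limit read from the data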;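 note: growth measured after 20 h incubation at 37 °C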
# tolC growth inh: E. coli tolC mutant growth inhibition; E. coli BW25113 tolC mutant growth, OD615; growth inhibition, % at 10 µM (by protocol); 2.2% of 65,000 active; AID 573;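 active = growth inhibition at or above a cutoff equal to the mean over every tested compound plus 3 SD, cut at about 60% in these data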;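 note: growth measured after 20 h incubation at 37 °C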
#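 Doses: one dose of 10 µM final / Material: E. coli BW25113 ΔtolC::kan, tolC deletion mutant strain / Buffer or medium: LB with kanamycin 50 µg/mL / Evaluation: percent growth inhibition / Detection: optical density read at 615 nm / Incubation: 37 °C, 20 h exposure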
# CYP2C9 inh: human CYP2C9 inhibition; CYP2C9 Supersomes, luciferin-H conversion, luminescence; P11712; AID 777; 20% of 96,000 active; inhibition, % at 5 µM;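 active = blocking of liver enzyme CYP2C9 beyond about 50% at 5 µM, limit read from the data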
# CYP2C19 inh: inhibitors of human CYP2C19. CYP2C19 Supersomes, luciferin-H EGE luminescence, 30 min. P33261. AID 778. inhibition, % at 5 µM. 21% of 96,000 active;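 active = CYP2C19 inhibition above a set limit at 5 µM in the primary screen, cut at about 50% in these data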
# Target sequence (P33261 whole entry, looked up): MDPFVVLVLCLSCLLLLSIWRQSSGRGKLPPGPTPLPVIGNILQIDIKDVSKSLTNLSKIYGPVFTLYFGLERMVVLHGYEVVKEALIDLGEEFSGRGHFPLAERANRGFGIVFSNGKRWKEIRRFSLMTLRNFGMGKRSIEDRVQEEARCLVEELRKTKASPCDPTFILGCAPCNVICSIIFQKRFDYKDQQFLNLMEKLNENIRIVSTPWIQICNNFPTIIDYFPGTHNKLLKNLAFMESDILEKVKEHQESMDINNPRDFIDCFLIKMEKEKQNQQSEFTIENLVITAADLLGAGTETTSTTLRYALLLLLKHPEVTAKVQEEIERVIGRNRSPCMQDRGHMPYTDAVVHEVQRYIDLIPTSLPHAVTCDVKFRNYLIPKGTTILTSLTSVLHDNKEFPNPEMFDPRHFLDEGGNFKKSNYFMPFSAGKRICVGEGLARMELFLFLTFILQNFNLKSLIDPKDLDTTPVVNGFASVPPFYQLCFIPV
# CYP2C9 activ: CYP2C9 (human) activation | activation factor at 5 µM | 1.4% of 96,000 active | AID 1024 | recombinant CYP2C9, luciferin-H conversion, luminescence; hits give high values; factor 1 = untreated enzyme, 0 = blocked;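 active = activation factor of 2 or more for CYP2C9 at a 5 µM dose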
# CYP2C19 activ: activators of human cytochrome P450 2C19 | AID 1025 | activation factor at 5 µM | 96,000 tested, under 10 active | recombinant CYP2C19, luciferin-H EGE luminescence; hits give high values; 0 = fully inhibited enzyme, 1 = untreated enzyme | P33261;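 active = activation factor of at least 2 at 5 µM in the primary screen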
# Numbers stand for hits; n = inactive; x = not tested or not shown.
SMILES,Ecoli WT expand,tolC growth inh,CYP2C9 inh,CYP2C19 inh,CYP2C9 activ,CYP2C19 activ
COc1cc(C2c3c(oc4ccccc4c3=O)C(=O)N2Cc2ccncc2)ccc1O (stereo not drawn),n,n,73.2,n,n,n
O=C(CC1COc2ccccc2O1)NCCc1ccccc1 (stereo not drawn),n,x,n,54.0,n,n
CSc1nc(C)c(CCOC(=O)c2cccc(Cl)c2)c(=O)[nH]1,n,x,n,n,n,n
COc1cccc(-c2nnc(SCC(=O)NCc3ccc4c(c3)OCO4)n2Cc2ccco2)c1,n,x,72,n,n,n
O=C(CN1CCN(c2ccc(F)cc2)CC1)N1N=CCC1c1ccccc1 (stereo not drawn),n,x,n,63.2,n,n
CCOc1cc(C(=S)N2CCOCC2)ccc1OS(=O)(=O)c1ccc(NC(C)=O)cc1,n,x,61,71,n,n
[2H]c1c([2H])c([2H])c(-c2nc(N3CCCCCC3)sc2C(=O)c2ccccc2)c([2H])c1[2H],n,x,n,n,n,n
COc1ccc(C2CC(=O)c3c(ccc4ccccc34)N2)cc1OC (stereo not drawn),n,x,n,n,n,n
O=C(NCCN1CCCCC1)/C(=N\O)c1ccccc1,n,n,n,n,n,n
CC1(C)C(=O)Nc2ccccc2N1C(=O)COC(=O)c1ccc(Cl)c(S(=O)(=O)NCc2ccccc2)c1,n,x,93,n,n,n
CCc1ccc2c(c1)cc(CN(C(=S)Nc1ccccc1)C1CC1)c1nnnn12,n,x,n,n,n,n
COC(=O)CSc1nc(N2CCOCC2)c2c(c1C#N)CC(C)(C)N(C)C2,n,n,56.4,n,n,n
COc1ccc(OC)c(C(c2nnnn2CCc2ccccc2)N2CCC(C(N)=O)CC2)c1 (stereo not drawn),n,n,n,n,n,n
CC(=O)Oc1c(S(=O)(=O)c2ccccc2)c(C)nn1C(C)(C)C,n,n,n,86,n,n
COc1cc2c(cc1OC)-c1cc(OCCN3CCOCC3)nc(=O)n1CC2,n,n,n,n,n,n
COc1c(C)cccc1C(=O)Nc1ccc(CN2CCOCC2)cc1,n,n,n,n,n,n
c1ccc(Cn2nnnc2C(c2cccs2)N2CCCCCC2)cc1 (stereo not drawn),n,77,x,x,x,x
Cc1sc2ncnc(NCC3(N4CCOCC4)CCCCC3)c2c1C,n,x,60,n,n,n
COC(=O)c1ccccc1NC(=O)C1CCN(C(=O)c2ccc(OC)cc2)CC1,n,x,n,50,n,n
CCN(CC)C(=O)CSc1nnc2sc3ccccc3n12,x,n,n,77,n,n
O=C(Nc1cccnc1)C1(c2ccccc2)CCCC1,n,n,n,52.1,n,n
CCOC(=O)C1CCCN(Cc2cccs2)C1 (stereo not drawn),n,x,n,88,n,n
CCC(=O)N(CCC(c1ccccc1)c1ccco1)Cc1cccs1 (stereo not drawn),n,x,69,n,n,n
CCN(CC)S(=O)(=O)c1ccccc1/C=N\O,n,n,n,n,n,n
COC(=O)C(NC(C)=O)(Nc1nc2c(C)cc(C)cc2s1)C(F)(F)F (stereo not drawn),n,x,99.3,91.6,n,n
SMILES,Ecoli WT expand,tolC growth inh,CYP2C9 inh,CYP2C19 inh,CYP2C9 activ,CYP2C19 activ
COc1ccc(CN2CCN(c3ccccn3)CC2)c(OC)c1,n,n,n,n,n,n
O=C(c1csc2c1CCCC2)n1cccn1,x,n,x,x,x,x
c1cnc2ccc(C(c3nnnn3C3CCCC3)N3CCN4CCCC4C3)cc2c1 (stereo not drawn),n,x,n,n,n,n
COc1ccc(NC(=S)NCC2CCCO2)c(OC)c1 (stereo not drawn),n,x,n,56,n,n
N#CCc1c(C#N)c(N)nc(N2CCN(Cc3ccc4c(c3)OCO4)CC2)c1C#N,n,x,54,n,n,n
Cc1ccc(CSCCNC(=O)/C=C/c2ccccc2Cl)cc1,n,x,n,n,n,n
COc1ccc(C(=O)N2CCCc3ccccc32)cc1,n,n,n,n,n,n
CC1Cc2ccccc2N1C(=O)CSc1nnc(CNc2ccccc2)o1 (stereo not drawn),n,n,n,n,n,n
Clc1ccc(CO/N=C/c2c(-c3ccccc3)nc3n2CCS3)c(Cl)c1,n,x,65,n,n,n
O=C(O)c1cccnc1SCCc1ccccc1,n,n,n,n,n,n
O=C(O)c1ccccc1-c1ccccc1C(=O)NCc1ccco1,n,n,n,n,n,n
COCC(C)n1c(C)cc(C(=O)CN2C(=O)NC3(CCCCC3C)C2=O)c1C (stereo not drawn),n,n,n,n,n,n
Cc1[nH]c(=O)[nH]c(=O)c1S(=O)(=O)N1CCCC(C(=O)N2CCN(c3ccccc3Cl)CC2)C1 (stereo not drawn),n,n,n,n,n,n
Cc1ccccc1N(CC(=O)N/N=C/c1ccc(N(C)C)cc1)C(=O)c1ccccc1,n,x,93.3,88.9,n,n
CCOC(=O)CSc1n[nH]c(NC(=O)c2ccc(F)cc2)n1,n,x,n,53,n,n
CN1/C(=C\C(=O)C(F)F)C(C)(C)c2ccccc21,n,n,53,n,n,n
Cc1onc(-c2ccccc2)c1C(=O)NCc1cccnc1,n,n,n,59,n,n
O=c1cc(-c2ccccc2)[nH]n1-c1ccc([N+](=O)[O-])cc1,n,x,n,n,n,n
O=C1/C(=C\c2ccccc2)CCc2c1[nH]c1ccccc21,n,x,n,91,n,n
Cc1c(Cl)cccc1N1CC(C(=O)Nc2nccs2)CC1=O (stereo not drawn),n,n,n,n,n,n
O=C(Nc1ccn(Cc2c(F)c(F)cc(F)c2F)n1)c1ccc(COc2ccccc2Cl)cc1,n,x,66,n,n,n
CCn1c(SCC(=O)c2ccc(C)cc2)nnc1-c1ccoc1C,n,n,n,98,n,n
COc1cc(NC(=O)CCn2c(=O)[nH]c3ccsc3c2=O)cc(OC)c1,n,n,x,x,x,x
COc1ccc(-n2nnnc2/C=C\Nc2ccccc2C(=O)c2ccccc2)cc1,n,x,n,50.6,n,n
Cc1scc(C(=O)N2CCN(S(C)(=O)=O)CC2)c1-c1ccccc1,n,n,n,97,n,n
SMILES,Ecoli WT expand,tolC growth inh,CYP2C9 inh,CYP2C19 inh,CYP2C9 activ,CYP2C19 activ
CCN(C(=O)c1cccc(F)c1)c1ccccc1C,n,n,61,83,n,n
COCC(=O)N(Cc1ccccc1)c1ccccn1,n,n,n,n,n,n
Cc1cc(C)c2c(-n3cccc3)c(C(=O)O)sc2n1,n,n,x,x,x,x
C=CCNS(=O)(=O)c1ccc(OC)c(C)c1,n,n,n,n,2.7,n
OC(CNC1CCCCC1)CN1CCN(CC(O)CNC2CCCCC2)CC1 (stereo not drawn),x,n,n,n,n,n
CCOc1ncccc1C(=O)OCc1cc(=O)n2c(n1)sc1ccccc12,x,n,x,x,x,x
CCOC(=O)c1[nH]c2ccc(F)cc2c1NC(=O)Nc1ccccc1OC,n,x,n,n,n,n
CCn1nc(NC(=O)c2ccncc2)c2cc3cccc(C)c3nc21,n,n,n,n,n,n
CC(C)(C)NC(=O)c1ccncc1,n,x,n,n,n,n
Nc1nc2n(n1)C(c1cccc(Cl)c1)CC(c1ccc(F)cc1)N2 (stereo not drawn),n,n,n,89,n,n
